Results reported in ChEMBL document CHEMBL1124270, “Quinolone antibacterial agents. Synthesis and structure-activity relationships of 8-substituted quinoline-3-carboxylic acids and 1,8-naphthyridine-3-carboxylic acids” (1988).
In brackets after ≈: the same amount, converted by molar mass.

Assays:
Format in all cases: functional
[1] = system: Escherichia coli; experiment: Minimum concentration needed to produce linear DNA at an intensity relative to oxolinic at 10 ug/mL in Escherichia coli H560 in vitro.
In short: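 DNA gyrase cleavage test, run as previously described: end point is the lowest drug level (µg/mL) that yields linear DNA at a band intensity matching oxolinic acid at 10 µg/mL. Values come from duplicate or triplicate experiments and are stated as accurate to ±50%.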

[2] = system: Escherichia coli; experiment: Minimum inhibitory concentration against Escherichia coli H560 in vitro.
[3] = system: Escherichia coli; experiment: Minimum inhibitory concentration against Escherichia coli vogel in vitro.
[4] = system: Enterobacter cloacae; experiment: Minimum inhibitory concentration against Enterobacter cloacae HA 2646 in vitro.
[5] = system: Klebsiella pneumoniae; experiment: Minimum inhibitory concentration against Klebsiella pneumoniae MGH-2 in vitro.
[6] = system: Mus musculus; experiment: In vivo potency against Escherichia coli vogel using mouse protection assay when given perorally; settings: po, read-out: PD50
[7] = system: Mus musculus; experiment: In vivo potency against Staphylococcus aureus using mouse protection assay when given orally; settings: po, read-out: PD50
[8] = system: Pseudomonas aeruginosa; experiment: Minimum inhibitory concentration against Pseudomonas aeruginosa UI-18 in vitro.
[9] = system: Providencia rettgeri; experiment: Minimum inhibitory concentration against Providencia rettgeri H1771 in vitro.
[10] = system: Streptococcus pyogenes; experiment: Minimum inhibitory concentration against Streptococcus pyogenes C203 in vitro.
[11] = system: Streptococcus pneumoniae; experiment: Minimum inhibitory concentration against Streptococcus pneumoniae SV-1 in vitro.
[12] = system: Staphylococcus aureus; experiment: Minimum inhibitory concentration against Staphylococcus aureus H228 in vitro.
[13] = system: Staphylococcus aureus; experiment: Minimum inhibitory concentration against Staphylococcus aureus UC-76 in vitro.
[14] = system: Enterococcus faecalis; experiment: Minimum inhibitory concentration against Streptococcus faecalis MGH-2 in vitro.
[15] = system: Mus musculus; experiment: In vivo potency against Streptococcus pneumoniae using mouse protection assay when given orally; settings: po, read-out: PD50
[16] = system: Mus musculus; experiment: In vivo potency against Escherichia coli vogel using mouse protection assay when given subcutaneously; settings: sc, read-out: PD50
[17] = system: Staphylococcus aureus; experiment: In vivo potency against Staphylococcus aureus using mouse protection assay following p.o. administration.; settings: po, read-out: PD50
[18] = system: Staphylococcus aureus; experiment: In vivo potency against Staphylococcus aureus using mouse protection assay following s.c. administration.; settings: sc, read-out: PD50
[19] = system: Streptococcus pneumoniae; experiment: In vivo potency against Streptococcus pneumoniae using mouse protection assay following p.o. administration.; settings: po, read-out: PD50
[20] = system: Streptococcus pneumoniae; experiment: In vivo potency against Streptococcus pneumoniae using mouse protection assay following s.c. administration.; settings: sc, read-out: PD50

Row | SMILES | DNA cleavage conc (gyrase) [1] [µg/mL] | MIC [2] [µg/mL] | MIC [3] [µg/mL] | MIC [4] [µg/mL] | MIC [5] [µg/mL] | ED50 [6] [mg/kg] | ED50 [7] [mg/kg] | MIC [8] [µg/mL] | MIC [9] [µg/mL] | MIC [10] [µg/mL] | MIC [11] [µg/mL] | MIC [12] [µg/mL] | MIC [13] [µg/mL] | MIC [14] [µg/mL] | ED50 [15] [mg/kg] | ED50 [16] [mg/kg] | ED50 [17] [mg/kg] | ED50 [18] [mg/kg] | ED50 [19] [mg/kg] | ED50 [20] [mg/kg]
1 | CNCC1CCN(c2c(F)cc3c(=O)c(C(=O)O)cn(C4CC4)c3c2F)C1 (configuration not stated) | 0.25 | 0.006 (≈ 0.0159 µM) | 0.05 (≈ 0.132 µM) | 0.025 (≈ 0.0662 µM) | 0.05 (≈ 0.132 µM) | 2 | 22 | 0.2 (≈ 0.53 µM) | 0.2 (≈ 0.53 µM) | 0.006 (≈ 0.0159 µM) | 0.006 (≈ 0.0159 µM) | 0.025 (≈ 0.0662 µM) | 0.013 (≈ 0.0344 µM) | 0.013 (≈ 0.0344 µM) | 2 |  |  |  |  | 
2 | CN(C)CC1CCN(c2c(F)cc3c(=O)c(C(=O)O)cn(C4CC4)c3c2Cl)C1 (configuration not stated) | 1 | 0.025 (≈ 0.0613 µM) | 0.1 (≈ 0.245 µM) | 0.2 (≈ 0.49 µM) | 0.1 (≈ 0.245 µM) | 4 |  | 0.8 (≈ 1.96 µM) | 0.4 (≈ 0.981 µM) | 0.025 (≈ 0.0613 µM) | 0.006 (≈ 0.0147 µM) | 0.013 (≈ 0.0319 µM) | 0.006 (≈ 0.0147 µM) | 0.05 (≈ 0.123 µM) |  | 2 | 61 | 38 | 2 | 2
3 | NCC1CCN(c2nc3c(cc2F)c(=O)c(C(=O)O)cn3C2CC2)C1 (configuration not stated) | 0.5 | 0.025 (≈ 0.0722 µM) | 0.1 (≈ 0.289 µM) | 0.1 (≈ 0.289 µM) | 0.1 (≈ 0.289 µM) | 17 | 55 | 0.2 (≈ 0.577 µM) | 0.4 (≈ 1.15 µM) | 0.025 (≈ 0.0722 µM) | 0.1 (≈ 0.289 µM) | 0.2 (≈ 0.577 µM) | 0.006 (≈ 0.0173 µM) | 0.025 (≈ 0.0722 µM) | 100 |  |  |  |  | 
4 | CCNCC1CCN(c2nc3c(cc2F)c(=O)c(C(=O)O)cn3C2CC2)C1 (configuration not stated) | 0.75 | 0.05 (≈ 0.134 µM) | 0.1 (≈ 0.267 µM) | 0.2 (≈ 0.534 µM) | 0.1 (≈ 0.267 µM) | 7 |  | 0.8 (≈ 2.14 µM) | 0.8 (≈ 2.14 µM) | 0.1 (≈ 0.267 µM) | 0.1 (≈ 0.267 µM) | 0.1 (≈ 0.267 µM) | 0.05 (≈ 0.134 µM) | 0.1 (≈ 0.267 µM) |  | 1 | 62 | 15 | 16 | 6
5 | Cl.NC1CCN(c2c(F)cc3c(=O)c(C(=O)O)cn(C4CC4)c3c2Cl)C1 (configuration not stated) [CLINAFLOXACIN HYDROCHLORIDE] | 0.5 | 0.006 | 0.013 | 0.025 | 0.025 | 3 |  | 0.05 | 0.025 | 0.05 | 0.05 | 0.05 | 0.013 | 0.05 |  | 0.6 | 13 | 5 | 10 | 4
6 | Cl.Cl.NC1CCN(c2cc3c(cc2F)c(=O)c(C(=O)O)cn3C2CC2)C1 (configuration not stated) | 0.1 | 0.006 | 0.025 | 0.025 | 0.1 | 3 |  | 0.1 | 0.1 | 0.1 | 0.05 | 0.1 | 0.025 | 0.1 |  | 0.5 | 49.5 |  | 43 | 4
7 | O=C(O)c1cn(C2CC2)c2cc(N3CCNCC3)c(F)cc2c1=O [CIPROFLOXACIN] |  | 0.025 (≈ 0.0754 µM) |  |  | 0.1 (≈ 0.302 µM) | 1 |  | 0.4 (≈ 1.21 µM) | 0.1 (≈ 0.302 µM) | 0.8 (≈ 2.41 µM) | 1.6 (≈ 4.83 µM) | 3.1 (≈ 9.36 µM) | 0.2 (≈ 0.604 µM) | 0.8 (≈ 2.41 µM) |  | 0.3 | 25 | 5 | > 100 | 19
8 | CN(C)CC1CCN(c2cc3c(cc2F)c(=O)c(C(=O)O)cn3C2CC2)C1 (configuration not stated) | 0.75 | 0.1 (≈ 0.268 µM) | 0.1 (≈ 0.268 µM) | 0.1 (≈ 0.268 µM) | 0.2 (≈ 0.536 µM) | 4 |  | 1.6 (≈ 4.28 µM) | 0.4 (≈ 1.07 µM) | 0.2 (≈ 0.536 µM) | 0.1 (≈ 0.268 µM) | 0.1 (≈ 0.268 µM) | 0.1 (≈ 0.268 µM) | 0.2 (≈ 0.536 µM) |  | 2 | 47 | 26 | 18 | 9
9 | CN(C)CC1CCN(c2c(F)cc3c(=O)c(C(=O)O)cn(C4CC4)c3c2F)C1 (configuration not stated) | 0.1 | 0.025 (≈ 0.0639 µM) | 0.2 (≈ 0.511 µM) | 0.2 (≈ 0.511 µM) | 0.2 (≈ 0.511 µM) | 2 |  | 0.8 (≈ 2.04 µM) | 0.8 (≈ 2.04 µM) | 0.05 (≈ 0.128 µM) | 0.05 (≈ 0.128 µM) | 0.025 (≈ 0.0639 µM) | 0.025 (≈ 0.0639 µM) | 0.025 (≈ 0.0639 µM) |  | 1 | 45 | 20 | 5 | 5
